In the library only some 3.8% were active in any assay of this set; here they are far more common.
ARNT TACC3 PPI – disruptors of ARNT/TACC3 protein interaction, primary screen, biochemical, AlphaScreen, single concentration. Transforming acidic coiled-coil-containing protein 3 (Homo sapiens), Q9Y6A5. AlphaScreen His-ARNT PAS-B/GST-TACC3 binding, luminescence; TACC3 fragment carries E629A point mutation. inhibition, % at 9.99 µM. 390,000 tested, 0.66% active. AID 623870, 2012;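 active means mean inhibition of replicates at least 50% and at least half of replicates each reaching 50%; inconclusive means half or more replicates reach 50% but mean below 50%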
DENV2 CPE – inhibitors of DENV2 cytopathic effect, primary screen, cell-based, plate reader, single concentration | DENV2-infected cells, cytopathic effect rescue | CPE inhibition, % at 9.99 µM | 350,000 tested, 1.7% active | AID 651640, 2012; in the data active means CPE inhibition above about 20%, passing the limit was not always enough; inconclusive means no clear call, values can overlap the other calls; tested in BHK-21 cells
Xi reactivation – activators of inactive X chromosome reactivation, primary screen, imaging, XiGFP fibroblasts, GFP high-content imaging, set 2. 360,000 tested, 0.055% active. AID 743238, 2013. XiGFP mouse fibroblasts, % GFP-positive cells imaging, 3 d; cells co-treated with 5-aza-dC sensitizer; scaled so ellipticine positive control = 100%. activation, % at 7.58 µM;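 active means mean normalized replicate activation at least 10% and every replicate at or above 10%; inconclusive means only one of the two criteria met; inactive means mean below 10% and not all replicates reach 10%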
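assay system = SV40-immortalized XiGFP fibroblast cells, line 68-5-11 | buffer or medium = DMEM plus 5-aza-dC sensitizer | doses = single-point pinned compound dosing | times = 3-day compound exposure, then 15 min fixation at room temperature | benchmarks = positive control ellipticine, 6 µM final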
FN deposition inh – inhibitors of fibronectin matrix deposition, primary screen, AH1F cells, Alexa488-fibronectin fluorescence, plate reader; AH1F fibroblasts, overnight; inhibition, % at 12.6 µM; 350,000 tested, 0.086% active;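 active means mean inhibition across replicates of 30% or more, regardless of how many single replicates reach that level; inconclusive means mean under 30% yet at least half of replicates reach 30%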
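Assay system: AH1F fibroblasts assembling fluorescent fibronectin matrix; Amount: 10000 AH1F cells per well; Buffer or medium: DMEM, 2% serum; Probe or stimulus: Alexa488-fibronectin, 24 nM final in well; Doses: single compound dose, delivered by pin transfer; Incubation: 1 h adhesion, overnight exposure; Measured by: fluorescence 485/525 nm; Read-out: fibronectin deposition inhibition.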
FGF22 binding – binders of human FGF22 protein, primary screen, FGF22 synaptogenesis inhibitor project, biophysical, thermal shift, single point. AID 651658, 2012. recombinant FGF22 thermal shift, SYPRO orange fluorescence; percent of sucrose octasulfate shift, DMSO zero. Fibroblast growth factor 22 (Homo sapiens), Q9HCT0. activity (Tm shift, normalised), % at 9.99 µM. 340,000 tested, 1.5% active;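 active means mean Tm shift, scaled 0 neutral to 100 positive control, at about 1.3% or above, every replicate too, limit read from the data; inconclusive means no clear call, values can overlap the other calls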
Target sequence (Q9HCT0 whole entry, looked up): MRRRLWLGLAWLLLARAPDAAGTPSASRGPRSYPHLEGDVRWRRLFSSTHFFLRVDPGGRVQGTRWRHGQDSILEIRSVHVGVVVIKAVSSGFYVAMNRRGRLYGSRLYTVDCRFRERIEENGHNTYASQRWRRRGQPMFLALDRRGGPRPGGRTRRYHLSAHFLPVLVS
SIRT5 inh – SIRT5 desuccinylase inhibitors, primary screen, biochemical, fluorescence imaging, single point, set 5; NAD-dependent protein deacylase sirtuin-5, mitochondrial (Homo sapiens), Q9NXA8; 330,000 tested, 1.1% active; Purified SirT5, succinyl-peptide AMC, trypsin-coupled fluorescence; inhibition, % at 15 µM; in the data active means inhibition above about 15%; inconclusive means no clear call, values can overlap the other calls
Target sequence (Q9NXA8 whole entry, looked up): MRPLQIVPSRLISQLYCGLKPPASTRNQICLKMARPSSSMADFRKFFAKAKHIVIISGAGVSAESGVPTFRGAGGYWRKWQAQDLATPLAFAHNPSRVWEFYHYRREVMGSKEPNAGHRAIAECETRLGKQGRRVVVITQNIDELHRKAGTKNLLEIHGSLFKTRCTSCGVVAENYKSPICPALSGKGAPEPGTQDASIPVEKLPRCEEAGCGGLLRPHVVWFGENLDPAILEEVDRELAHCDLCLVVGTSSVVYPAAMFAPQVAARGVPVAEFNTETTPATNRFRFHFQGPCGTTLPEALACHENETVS
Numbers stand for hits; - = inactive; ? = inconclusive; . = not tested or not shown.

SMILES	ARNT TACC3 PPI	DENV2 CPE	Xi reactivation	FN deposition inh	FGF22 binding	SIRT5 inh
CC(C)NC(=O)N(C)C[C@H]1Oc2ccc(NC(=O)CCN3CCOCC3)cc2C(=O)N([C@H](C)CO)C[C@@H]1C	-	-	-	39	-	-
CCCc1cc2c(=O)c(-c3cscn3)c(C(=O)OCC)oc2cc1O	-	-	-	-	43	-
COc1ccc(S(=O)(=O)Nc2ccc3c(c2)C(=O)N([C@H](C)CO)C[C@H](C)[C@@H](CN(C)C(=O)Nc2ccccc2)OCCCC[C@H](C)O3)cc1	-	-	-	-	-	.
COc1ccc2c3c([nH]c2c1)[C@@H](CO)N(C(=O)c1cccnc1)CC31CN(Cc2ccccc2)C1	.	35	-	-	-	-
O=C1CC(c2ccccc2)=NO1	-	-	-	-	-	-
CCCC(C(=O)O)N1C(=O)/C(=C2\C(=O)N(C)c3ccccc32)SC1=S (configuration not stated)	-	.	-	.	.	.
NNC(=O)c1cc2ccccc2cc1O	-	.	-	-	.	.
C[C@@H]1CN([C@H](C)CO)C(=O)c2cc(NS(=O)(=O)c3ccccc3)ccc2O[C@@H]1CN(C)Cc1ccc(Oc2ccccc2)cc1	-	-	-	.	-	17.0
COc1ccc(N(C)C(=O)Cc2c(C(=O)O)[nH]c3ccccc23)c(OC)c1	-	-	-	-	44	-
CCOC(=O)C1=C[C@@H](c2ccccc2)N(S(=O)(=O)c2ccc(C)cc2)[C@H]1c1ccccc1Cl	.	-	-	-	-	23
CCCCn1c(N)c(N(CCC(C)C)C(=O)c2cc(-c3ccco3)nc3ccccc23)c(=O)[nH]c1=O	-	-	-	-	-	-
CN(C)S(=O)(=O)c1ccc(SCC(=O)Nc2cccc(S(=O)(=O)N3CCCC3)c2)nc1	-	-	-	-	-	-
NC(Cc1ccc(O)c([N+](=O)[O-])c1)C(=O)O (configuration not stated)	-	.	-	-	.	.
COc1cccc(NC(=O)N[C@H]2C=C[C@H](CC(=O)NCc3ccccn3)O[C@H]2CO)c1	.	29	-	.	.	-
CN(C)CC(=O)N[C@H]1C=C[C@@H](CC(=O)O)O[C@@H]1CO	.	-	-	-	.	-
C=CC1CN(S(=O)(=O)c2ccc(Br)cc2)C(=O)N1c1ccc(Br)cc1 (configuration not stated)	-	-	.	.	-	-
COc1ccc(S(=O)(=O)Nc2ccc3c(c2)CC(=O)N([C@@H](C)CO)C[C@@H](C)[C@H](CN(C)Cc2ccc(C(F)(F)F)cc2)O3)cc1	-	-	-	-	-	24
CN1Cc2c(N3CCOCC3)nc(SCc3ccccc3)c(C#N)c2CC1(C)C	-	.	.	-	.	.
Cc1cc(C)c2oc(C(=O)Nc3ccc(S(=O)(=O)Nc4nccs4)cc3)cc(=O)c2c1	-	-	-	-	43	-
COc1ccc2c3c(n(C)c2c1)[C@H](CO)N(C(=O)Nc1ccc(F)cc1)CC31CN(Cc2cccnc2)C1	.	-	-	.	-	-
CCc1ccccc1NC(=S)N(Cc1cccnc1)Cc1ccco1	-	-	-	-	-	.
C/C=C/c1ccc([C@@H]2[C@@H](CO)N(C(=O)CC)[C@H]2CNC(=O)C2CC2)cc1	-	-	-	-	-	-
CCCNC(=O)Nc1ccc2c(c1)OC[C@H](C)N(C(=O)CC)C[C@H](C)[C@@H](OC)CN(C)C2=O	.	31	-	.	-	-
COc1cccc(CNC(=O)C[C@H]2CC[C@@H](NC(=O)C3CCC3)[C@H](CO)O2)c1	-	36	-	.	-	-
C=CCN(c1ccccc1)S(=O)(=O)c1cccc(C(=O)Nc2ccncc2)c1	-	-	-	-	-	19
SMILES	ARNT TACC3 PPI	DENV2 CPE	Xi reactivation	FN deposition inh	FGF22 binding	SIRT5 inh
O=C(C[C@@H]1CC[C@@H]2[C@H](COC[C@@H](O)CN2S(=O)(=O)c2ccc(F)cc2)O1)N[C@@H]1CCN(Cc2ccccc2)C1	-	-	-	-	-	-
C[C@@H]1CCCCO[C@H](CN(C)C(=O)Nc2ccc(C(F)(F)F)cc2)[C@H](C)CN([C@H](C)CO)C(=O)c2cc(NC(=O)c3ccncc3)ccc2O1	-	-	-	-	.	-
N#C[C@@H]1[C@H](c2ccc(-c3ccccc3F)cc2)[C@H](CO)N1C(=O)C1CC1	-	87	-	-	-	-
CCOC(=O)CCCCCC(=O)Nc1ccc2c(c1)C(=O)N([C@H](C)CO)C[C@@H](C)[C@@H](CN(C)S(=O)(=O)c1ccc(C)cc1)OCCCC[C@H](C)O2	.	?	-	-	-	21.3
C[C@@H]1CN([C@@H](C)CO)C(=O)Cc2cc(NS(=O)(=O)c3cccs3)ccc2O[C@H]1CN(C)Cc1ccc(-c2ccccc2)cc1	-	-	-	-	-	16.6
O=C(COC(=O)c1cc(Cl)ccc1[N+](=O)[O-])NC1CC1	-	-	-	-	-	16
CCOc1ccc(Nc2nc3cc(S(=O)(=O)CC)ccc3o2)cc1	-	-	.	-	-	17.7
COc1ccc(CCNc2nc(=S)[nH]c3cc(OC)c(OC)cc23)cc1OC	56	-	-	-	43	-
COc1ccc(S(=O)(=O)N(C)C[C@H]2OCCCC[C@H](C)Oc3ccc(NS(=O)(=O)c4ccc(Cl)cc4)cc3C(=O)N([C@@H](C)CO)C[C@@H]2C)cc1	.	-	-	-	.	.
c1ccc(-c2nc(NCCCN3CCOCC3)c3ccccc3n2)cc1	-	.	.	-	.	.
C[C@H]1CN([C@@H](C)CO)C(=O)c2cc(NC(=O)Nc3ccccc3)ccc2O[C@H]1CN(C)C(=O)Nc1ccccc1	-	-	-	.	-	.
O=C(COC(=O)c1cccnc1Cl)Nc1ccccc1OC(F)F	-	-	-	-	-	-
COc1ccc(CN(C)C[C@H]2Oc3ccc(NC(=O)C4CC4)cc3CC(=O)N([C@H](C)CO)C[C@H]2C)cc1	-	-	-	.	-	-
Cc1ccccc1-c1ccc(C2[C@H]3CNC[C@@H]2N3Cc2cncnc2)cc1 (some centres not stated)	.	-	-	-	.	-
Cc1cnc(CNC(=O)c2ccc3sc([C@@H]4O[C@H](CO)[C@H](O)[C@H](O)[C@H]4O)nc3c2)cn1	.	-	-	-	-	.
C[C@@H]1CN([C@@H](C)CO)C(=O)c2cccc(NC(=O)Nc3cccc4ccccc34)c2O[C@H]1CN(C)S(=O)(=O)c1cccs1	-	-	.	.	-	-
COc1ccccc1NC(=O)NCC(=O)Nc1ccc(F)c(F)c1	-	.	.	.	.	.
CC(C)(C)NC(=S)N1CCC(C(=O)c2ccc(Cl)cc2)CC1	-	21	-	-	-	-
CNC[C@@H]1Oc2ccc(N)cc2CC(=O)N(C)C[C@H]1C	.	.	-	-	.	.
Cc1csc(SCC(=O)Nc2ccccc2C)n1	.	-	-	.	-	-
